The source made the active and inactive calls.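 Rule for the calls, unless noted: active = visually confirmed hit in the image check and inhibition above 20%; inconclusive = visually confirmed hit but inhibition not above 20%; inactive = no visual hit in the image check.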
Columns and labels:
[1] = inhibitors of TNFa-induced NFkB p65 translocation, primary screen, imaging, HUVEC, MLSMR starter and 10KST1 sets (AID 438;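 active = inhibition above 20% together with a positive visual image hit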;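 note: compound added about 3h40 before a 20 min TNFalpha stimulation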;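 for inhibition: signal is the nuclear over cytoplasmic p65 intensity ratio per well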); details: HUVEC TNFa-induced p65 nuclear translocation; cell count: measured here: nuclei count (cytotoxicity indicator), at 2.08 µM; inhibition: at 2 µM, stronger effect = higher value, 0% TNFa-plus-vehicle, 100% no-TNFa wells
[2] = inhibitors of E-selectin induction by TNFa, primary screen, imaging, HUVEC, immunofluorescence, MLSMR starter and 10KST1 sets (AID 487); details: HUVEC TNFalpha-induced E-selectin immunofluorescence imaging, at 2 µM; inhibition: stronger effect = higher value; nuclei count: measured here: cell number, toxicity;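 for inhibition: signal is fraction of cell area covered by stained E-selectin grains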;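 for nuclei count: 100% = median nuclei count of all wells on the same plate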
[3] = DUSP6 inhibitors restoring Erk phosphorylation by chemical complementation, primary imaging in DUSP6-transfected HeLa (AID 609;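 active = compounds giving at least 50% inhibition in the cell-based MKP-3 phosphatase rescue imaging test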;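 for inhibition: phospho-Erk level distribution per well compared with pooled transfected vehicle control wells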); details: HeLa MKP-3 transfected, phospho-Erk imaging KS statistic, at 10 µM, cells stimulated with TPA for 15 min
[4] = target: Dual specificity protein phosphatase 6 (Homo sapiens) (UniProt Q16828); test: as above; details: HeLa MKP-3 transfected, phospho-Erk imaging KS statistic; at 10 µM; stronger effect = higher value; cells stimulated with TPA for 15 min
Sequence of Dual specificity protein phosphatase 6 (Homo sapiens) (Q16828 whole entry, looked up): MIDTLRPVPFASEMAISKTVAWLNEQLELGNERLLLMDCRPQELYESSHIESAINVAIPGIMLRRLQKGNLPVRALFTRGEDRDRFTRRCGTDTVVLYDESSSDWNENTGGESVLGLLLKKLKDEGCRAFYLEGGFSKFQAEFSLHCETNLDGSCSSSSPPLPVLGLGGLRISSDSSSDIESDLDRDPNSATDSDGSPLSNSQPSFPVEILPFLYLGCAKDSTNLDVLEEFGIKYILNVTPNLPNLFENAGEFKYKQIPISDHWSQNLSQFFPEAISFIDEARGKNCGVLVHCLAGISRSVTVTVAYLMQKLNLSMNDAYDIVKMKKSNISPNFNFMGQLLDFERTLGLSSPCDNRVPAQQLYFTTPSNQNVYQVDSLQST

[5] = target: Voltage-gated potassium channel subunit beta-2 (Rattus norvegicus) (UniProt P62483); test: KvBeta enzyme negative modulators, primary screen, biochemical, NADPH fluorescence (AID 622;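 active = fluorescence slope higher than the sample average by over 3 SD, cut at about -0.22 in these data, passing the limit was not always enough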;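 note: slope of raw intensity against log time taken from 70 to 1610 s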); details: recombinant KvBeta, 4-cyanobenzaldehyde reduction, at 10 µM, stronger effect = higher value
Sequence of Voltage-gated potassium channel subunit beta-2 (Rattus norvegicus) (P62483 whole entry, looked up): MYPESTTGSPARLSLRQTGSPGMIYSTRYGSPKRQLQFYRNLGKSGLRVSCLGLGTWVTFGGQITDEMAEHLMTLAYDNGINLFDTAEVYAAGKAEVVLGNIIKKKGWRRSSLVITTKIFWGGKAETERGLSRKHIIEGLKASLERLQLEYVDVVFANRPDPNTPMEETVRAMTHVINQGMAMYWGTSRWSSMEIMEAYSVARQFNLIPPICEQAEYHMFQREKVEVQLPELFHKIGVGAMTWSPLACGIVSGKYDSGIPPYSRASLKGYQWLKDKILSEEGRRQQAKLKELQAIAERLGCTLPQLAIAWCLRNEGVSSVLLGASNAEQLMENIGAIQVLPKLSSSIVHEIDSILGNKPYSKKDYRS

[6] = target: Voltage-gated potassium channel subunit beta-2 (Rattus norvegicus) (UniProt P62483); test: KvBeta positive modulators, primary screen, biochemical, NADPH fluorescence (AID 623;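 active = NADPH fluorescence slope more negative than the mean of all samples by about 3 SD, 99.7% confidence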;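 note: fluorescence intensity change per second fitted from 20 to 320 s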); details: Recombinant KvBeta, NADPH fluorescence decrease slope, 10 min; at 10 µM; stronger effect = lower value
[7] = target: Alpha-2C adrenergic receptor (Homo sapiens) (UniProt P18825); test: modulators of alpha2C/GIRK thallium flux, primary screen, cell-based, HEK293 alpha2C/GIRK1/2 (AID 624;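 active = fluorescence slope after compound addition differing from the mean of all screened samples at 99.7% confidence, in either direction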;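 note: slope of fluorescence ratio to pre-addition baseline per second over 15 to 24 s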); details: thallium flux BTC fluorescence, at 10 µM, actives lie on both sides
Sequence of Alpha-2C adrenergic receptor (Homo sapiens) (P18825 whole entry, looked up): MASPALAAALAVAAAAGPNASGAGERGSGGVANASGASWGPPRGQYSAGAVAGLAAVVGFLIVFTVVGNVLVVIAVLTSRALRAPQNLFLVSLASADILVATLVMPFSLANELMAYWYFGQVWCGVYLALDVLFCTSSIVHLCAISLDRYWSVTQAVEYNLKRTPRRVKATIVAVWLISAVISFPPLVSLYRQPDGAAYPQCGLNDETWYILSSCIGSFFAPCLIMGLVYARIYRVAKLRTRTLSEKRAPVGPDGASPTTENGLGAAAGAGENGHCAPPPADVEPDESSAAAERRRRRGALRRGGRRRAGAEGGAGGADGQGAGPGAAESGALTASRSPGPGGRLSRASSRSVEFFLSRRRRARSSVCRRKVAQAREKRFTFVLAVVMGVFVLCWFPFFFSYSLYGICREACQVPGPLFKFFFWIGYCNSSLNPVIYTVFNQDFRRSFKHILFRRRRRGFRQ

[8] = inhibitors of larval lipid processing in zebrafish, primary screen, whole organism, PED6 fluorescence, gall bladder and intestine (AID 686;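 active = a full or partial loss of lipid-probe fluorescence in the fish gall bladder, intestine or both, judged by eye; inactive = no fluorescence loss, or compound toxic to the fish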;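 note: larvae 5 to 7 days old with five fish per well; signal comes from phospholipase A2 cleavage of quenched PED6 carried via bile; overnight exposure to compound and PED6 before scoring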); details: Zebrafish larvae PED6 lipid processing, fluorescence scoring; screened at 20 µM (by protocol)
Method in brief: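 Also added: quenched phospholipase substrate PED6, 100 nM final, ingested by larvae; System: zebrafish larvae, 5-7 d; Quantity: 5 larvae per well; Compound: 20 µM single dose; Schedule: overnight compound and PED6 incubation; Read-out: visual per-well fluorescence inhibition score; Measured by: By-eye fluorescence microscopy; Medium: E3.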

[9] = inhibitors of Chlamydomonas gravitaxis, primary screen, whole organism, Chlamydomonas reinhardtii, WT vs cilia-less mutant, absorbance, 96-well (AID 463189;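 active = inhibition at or above 50% relative to wild type and mutant plate controls; inactive = inhibition below 50%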;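 note: 0% = wild type cc124 cells in DMSO and 100% = ciliumless bld1 mutant cells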); details: OD600 absorbance, 2 days, at 10 µM, stronger effect = higher value
[10] = measured here: cell density z-score
[11] = measured here: nuclear c-Myc green intensity z-score
[12] = measured here: nuclear pErk red intensity z-score, stronger effect = higher value

SMILES | cell count [1] | inhibition [1] | inhibition [2] | nuclei count [2] | z-score [3, 10] | z-score [3, 11] | z-score [3, 12] | inhibition [4] | fluorescence slope [5] | NADPH fluorescence slope [6] | slope [7] | outcome [8] | inhibition [9]
O=C1CCC(=O)N1CNc1ccccn1 | 493 | -5% (inactive) | -53.8% (inactive) | 99.7% | -0.594 | -0.186 | -0.375 | 7.93% (inactive) | -0.495 (inactive) | -5.8e-05 (inactive) | 0.00525 (inactive) | inactive | 23.2% (inactive)
COc1ccc(/C(O)=C2\C(=O)C(=O)N(c3cc(C)on3)C2c2cccc(OC)c2OC)cc1C (stereo unspecified) | 531 | -1.2% (inactive) | -148% (inactive) | 129% | -0.589 | 1.28 | 0.634 | 1.75% (inactive) | -0.5 (inactive) | -2.6e-05 (inactive) | 0.00468 (inactive) | inactive | -15.3% (inactive)
Cc1cc(=O)oc(C)c1C(=O)NCCN1CCOCC1 | 476 | -0.5% (inactive) | -10.6% (inactive) | 92.4% | -0.82 | 0.575 | 1.34 | -1.75% (inactive) | -0.491 (inactive) | -1.8e-05 (inactive) | 0.00592 (inactive) | inactive | 21.9% (inactive)
CN1CCN(C(=O)CSc2nc(-c3ccncc3)ccc2C#N)CC1 | 690 | -11.2% (inactive) | -21.2% (inactive) | 192% | 0.498 | 0.894 | -1.8 | -7.28% (inactive) | -0.416 (inactive) | -5e-05 (inactive) | 0.00348 (inactive) | inactive | -6.09% (inactive)
COc1cccc(-c2nc(N3CC(C)CC(C)C3)c3ccccc3n2)c1O (stereo unspecified) | 535 | -11.7% (inactive) | -37.3% (inactive) | 180% | -0.935 | 0.42 | 2.09 | -5.26% (inactive) | -0.393 (inactive) | -2.4e-05 (inactive) | 0.00414 (inactive) | inactive | 0.389% (inactive)
Cc1nc(-c2cn[nH]c2)c2cc(C)oc2n1 | 599 | -33.9% (inactive) | -51.1% (inactive) | 120% | -2.18 | 1.64 | 0.464 | -2.07% (inactive) | -0.491 (inactive) | -0.00022 (inactive) | 0.00453 (inactive) | inactive | -8.8% (inactive)
O=C(O)CC(SCc1ccc(C(=O)O)o1)C(=O)O (stereo unspecified) | 330 | -17.8% (inactive) | -29.5% (inactive) | 105% | 1.04 | -0.311 | -0.367 | 5.57% (inactive) | -0.528 (inactive) | -7.5e-06 (inactive) | 0.00659 (inactive) | inactive | 48.4% (inactive)
CC(C)(C)C1=Nn2c(nnc2-c2ccccn2)SC1 | 537 | -5.5% (inactive) | -200% (inactive) | 165% | 1.25 | 0.795 | -0.0968 | -2.47% (inactive) | -0.417 (inactive) | -0.000136 (inactive) | 0.00561 (inactive) | inactive | -9.77% (inactive)
N#Cc1c(NC(=O)CCC(=O)O)sc2c1CCCC2 | 715 | -11.6% (inactive) | -10.3% (inactive) | 186% | -1.16 | 1.41 | -1.22 | -7.28% (inactive) | -0.388 (inactive) | -5e-05 (inactive) | 0.00575 (inactive) | inactive | -7.91% (inactive)
COC(=O)c1sc(NC(=O)C(C)C)c(C(=O)OC)c1C | 354 | -0.5% (inactive) | 29.8% (inactive) | 93.5% | -0.757 | -0.742 | 1.06 | 3.42% (inactive) | -0.426 (inactive) | -1.5e-05 (inactive) | 0.00623 (inactive) | inactive | -7.45% (inactive)
COc1cccc(C2/C(=C(/O)c3cnn(-c4ccccc4)c3C)C(=O)C(=O)N2CCN(C)C)c1OC (stereo unspecified) | 502 | 6.3% (inactive) | -119% (inactive) | 152% | -0.295 | 0.206 | -1.1 | -7.01% (inactive) | -0.506 (inactive) | -2.1e-05 (inactive) | 0.00541 (inactive) | inactive | 8.54% (inactive)
Cc1c(NS(=O)(=O)c2cccc3nsnc23)c(=O)n(-c2ccccc2)n1C | 549 | -1.1% (inactive) | -51.8% (inactive) | 154% | 0.537 | 0.599 | -0.221 | -6.06% (inactive) | -0.499 (inactive) | -3.8e-05 (inactive) | 0.00709 (inactive) | inactive | -6.26% (inactive)
CCCOc1ccc(-c2nnc(N)s2)cc1 | 608 | -13.2% (inactive) | -31.6% (inactive) | 164% | 0.463 | 0.84 | -0.902 | -4.27% (inactive) | -0.403 (inactive) | -6.2e-05 (inactive) | 0.00732 (inactive) | inactive | -0.862% (inactive)
C=CCSc1nc(C)c(CC=C)c(=O)[nH]1 | 482 | -4.7% (inactive) | -71.1% (inactive) | 87.6% | 0.711 | -0.59 | 0.352 | 11.9% (inactive) | -0.472 (inactive) | -1.2e-06 (inactive) | 0.00783 (inactive) | inactive | 31.6% (inactive)
C1CCCN(CCCCN2CCCCCC2)CC1 | 575 | -1.5% (inactive) | -211% (inactive) | 129% | -2.5 | 1.44 | -0.0614 | -5.89% (inactive) | -0.456 (inactive) | -0.000347 (inactive) | 0.00726 (inactive) | inactive | -11.5% (inactive)
CCCc1[nH]n(-c2nc3ccccc3s2)c(=O)c1C=NCCN1CCOCC1 | 538 | 1.3% (inactive) | -110% (inactive) | 123% | -0.895 | 0.406 | -1.01 | 7.93% (inactive) | -0.474 (inactive) | -4e-05 (inactive) | 0.00553 (inactive) | inactive | 19.8% (inactive)
C=CCn1c(SCC(=O)OC)nc2sc3c(c2c1=O)CCN(C)C3 | 489 | 5.2% (inactive) | -55.9% (inactive) | 177% | 0.349 | 0.211 | -0.762 | 1.48% (inactive) | -0.234 (inactive) | -1.8e-05 (inactive) | 0.00333 (inactive) | inactive | -3.61% (inactive)
Cc1nc2c(c(=O)n1CC1CCCO1)c1nc3ccccc3nc1n2CCC(C)C (stereo unspecified) | 327 | -4.1% (inactive) | -30.1% (inactive) | 177% | 1.21 | -0.55 | 1.04 | -0.584% (inactive) | -0.381 (inactive) | -0.000104 (inactive) | 0.00821 (inactive) | inactive | 24.8% (inactive)
COc1ccccc1OCC(=O)Nc1ccc(S(=O)(=O)Nc2cc(C)nc(C)n2)cc1 | 571 | -6.6% (inactive) | 3% (inactive) | 159% | 0.333 | 1.18 | -0.662 | 4.25% (inactive) | -0.303 (inactive) | 1.9e-05 (inactive) | 0.0043 (inactive) | inactive | -4.91% (inactive)
c1coc(-c2nnc3sc(-c4cccs4)nn23)c1 | 471 | 2.8% (inactive) | -41.9% (inactive) | 132% | -1.75 | 0.838 | 2.17 | -13.3% (inactive) | -0.459 (inactive) | 9.9e-06 (inactive) | 0.00352 (inactive) | active; weak signal in gallbladder and intestine | 3.53% (inactive)
COc1ccc(NC(=O)C2CSC3c4ccccc4C(=O)N23)cc1 (stereo unspecified) | 376 | 0.6% (inactive) | -32.1% (inactive) | 112% | -0.228 | 0.485 | -1.59 | -1.12% (inactive) | -0.355 (inactive) | 2.4e-05 (inactive) | 0.00604 (inactive) | inactive | 127% (active)
CC(C)(C)NCC(=O)c1c[nH]c2ccccc12 | 535 | -1.7% (inactive) | -49.5% (inactive) | 146% | -0.736 | 1.42 | -0.666 | -1.75% (inactive) | -0.35 (inactive) | 5.2e-06 (inactive) | 0.00435 (inactive) | inactive | -1.18% (inactive)
OCCNc1nc(-c2ccccc2)c2ccccc2n1 | 419 | -4.7% (inactive) | -153% (inactive) | 133% | -0.162 | 1.09 | -0.852 | -10.1% (inactive) | -0.341 (inactive) | -1.3e-05 (inactive) | 0.00672 (inactive) | inactive | -5.43% (inactive)
O=c1c(F)cn(C2CCCO2)c(=O)n1Cc1ccccc1Cl (stereo unspecified) | 614 | 1.6% (inactive) | 11.4% (inactive) | 203% | 0.269 | 0.415 | 0.187 | 0.671% (inactive) | -0.534 (inactive) | -7.3e-05 (inactive) | 0.00591 (inactive) | inactive | 4.11% (inactive)
COC(=O)c1cc(OC)c(OC)cc1N | 358 | -11.5% (inactive) | 9.3% (inactive) | 135% | 0.282 | 0.254 | 0.0446 | -12.3% (inactive) | -0.385 (inactive) | -0.000132 (inactive) | 0.00592 (inactive) | inactive | -2.54% (inactive)
Fc1ccccc1/C=N/n1cnnc1 | 540 | -6.3% (inactive) | -60.4% (inactive) | 172% | 0.728 | -0.356 | 0.425 | 4.25% (inactive) | -0.297 (inactive) | -6.2e-06 (inactive) | 0.00552 (inactive) | inactive | 5.22% (inactive)
O=C1[C@@H]2[C@H](C(=O)N1n1cnnc1)[C@H]1C=C[C@@H]2C1 | 618 | -4.3% (inactive) | -49.4% (inactive) | 143% | -1.23 | -0.0869 | -0.601 | 4.25% (inactive) | -0.529 (inactive) | -6.9e-05 (inactive) | 0.00514 (inactive) | inactive | 13.5% (inactive)

Reference: PubChem BioAssay
